Dyrk1A ADPGlo = blocks rat Dyrk1A kinase activity | Q63470 | AID 504441 | 310,000 tested, 0.43% active | ADP-Glo luminescence, NFATc1 peptide | inhibition, % at 12.5 µM; in the data active means inhibition above about 50%;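 further: plate controls were vehicle with enzyme for no effect and no enzyme for full effect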
CAL PDZ FP-1 = blocks peptide binding to human CAL PDZ domain | Q9HD26 | 330,000 tested, 0.02% active | purified CAL PDZ, TMR-peptide fluorescence polarization, 1 h | AID 504414 | inhibition, % at 20 µM;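 active means highest replicate inhibition of at least 40%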;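 further: plate controls were DMSO neutral control wells for no effect and unlabeled competitor peptide control wells for full effect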
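System: tagged CAL PDZ domain. Schedule: 1 h room-temperature incubation prior to read. Signal: fluorescence polarization (mP). Measure: percent inhibition from loss of millipolarization.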
CAL PDZ FP-2 = CAL PDZ (human) peptide binding inhibition. Q9HD26. purified CAL PDZ, TMR-peptide fluorescence polarization, 1 h. inhibition, % at 24.9 µM. 300,000 tested, 0.92% active. AID 602252;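 active means mean inhibition of at least 30% with at least half of replicates also reaching 30%; inconclusive means no clear call, values can overlap the other calls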;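 further: 0% = DMSO neutral control and 100% = excess unlabeled competitor peptide PRC23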
Rtt109 HAT inh = blocks Candida albicans Rtt109/Vps75 acetyltransferase activity | Q5AAJ8 | purified Rtt109/Vps75, ThioGlo CoA-SH fluorescence, 4 h | inhibition, % at 34.9 µM | 330,000 tested, 0.16% active;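 active means inhibition of at least 50% in every replicate; inconclusive means best replicate reaches 50% inhibition but some replicates fall short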
Target sequence (Q5AAJ8 whole entry, looked up): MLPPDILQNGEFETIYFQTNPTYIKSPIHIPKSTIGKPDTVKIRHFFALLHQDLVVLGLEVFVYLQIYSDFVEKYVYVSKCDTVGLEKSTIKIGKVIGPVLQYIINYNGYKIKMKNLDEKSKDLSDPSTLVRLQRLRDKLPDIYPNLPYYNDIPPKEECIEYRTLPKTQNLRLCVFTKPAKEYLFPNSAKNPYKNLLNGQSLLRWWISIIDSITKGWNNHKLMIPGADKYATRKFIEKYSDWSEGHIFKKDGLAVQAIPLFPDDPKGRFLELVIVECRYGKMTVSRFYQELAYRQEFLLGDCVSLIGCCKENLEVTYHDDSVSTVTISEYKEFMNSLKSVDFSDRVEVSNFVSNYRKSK
ALR inh = blocks human ALR sulfhydryl oxidase activity. P55789. purified ALR, DTT oxidation, H2O2 HRP-luminol luminescence. inhibition, % (concentration not given with the values). 290,000 tested, 3.8% active;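 active means mean replicate inhibition above about 79%, with every replicate also reaching it, limit read from the data; inconclusive means only one of the two criteria met; inactive means mean below limit and not every replicate reaching it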
Target sequence (P55789 whole entry, looked up): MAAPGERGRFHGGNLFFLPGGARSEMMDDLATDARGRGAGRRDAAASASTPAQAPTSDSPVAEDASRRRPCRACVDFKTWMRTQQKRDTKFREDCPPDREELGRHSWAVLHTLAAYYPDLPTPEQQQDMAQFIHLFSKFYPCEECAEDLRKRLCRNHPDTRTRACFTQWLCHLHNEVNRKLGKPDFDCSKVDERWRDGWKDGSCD
An asterisk follows results filed as active; ? = inconclusive; · = no result given. Most compounds without a hit are left out; they make up all but 4.3% or so of the library.

SMILES	Dyrk1A ADPGlo	CAL PDZ FP-1	CAL PDZ FP-2	Rtt109 HAT inh	ALR inh
Cc1[nH]c2ccccc2c1SCC(=O)NC1CCCCC1	0	-2	-2	-1	80*
Cc1cccnc1Nc1nc(-c2ccc(O)c(O)c2)cs1	35	0	-1	8	99*
O=C(O)/C(=C\c1ccccc1OC(F)F)Sc1nnc(-c2ccc(F)cc2)o1	-4	-1	·	14	2
COc1ccc(NC(=O)CNC(=O)C2CCCCC2)cc1	-3	1	53*	-3	1
CCOC(=O)c1ccccc1NC(=O)c1ccc2c(SCC(=O)O)c3c(nc2c1)CCCC3	-7	-6	-8	24	9
c1ccc2c(c1)CCCN2Cc1nnnn1CC1CCCO1 (stereo not drawn)	3	0	-3	-60	26
CC(CCc1ccccc1)NC(=O)CNC(=O)c1cccs1 (stereo not drawn)	-4	-1	-1	3	-1
N#CCCn1c(SCC(=O)Nc2ccc(N3CCOCC3)cc2)nc2ccccc21	0	-1	7	5	99*
Cc1ccc(N2CC(C(=O)N3CCCCC3)CC2=O)cc1C (stereo not drawn)	-2	-1	-2	0	-3
CCc1ccccc1NC(=O)c1sc2nc(C)cc(C)c2c1N	2	·	-1	-1	·
Cc1nc(N/N=C/c2ccccn2)sc1C	·	·	·	·	97*
Cc1n[nH]c(C)c1CCN(C)Cc1cn(C)nc1-c1ccccc1F	·	0	0	7	-21
Cc1cccc(Nc2c3c(nc4ccccc24)CCC3)c1	·	0	-1	23	63
COc1cnc(SCc2ccc(Cl)cc2Cl)nc1Cl	1	·	-1	-11	98*
COc1ccc(C(=O)NCc2nnc(SCC(=O)Nc3nnc(C)s3)o2)cc1	6	-1	-1	-10	99*
O=C(O)C1C(c2ccccc2)C(C(=O)Oc2ccc(O)cc2)C1c1ccccc1 (stereo not drawn)	1	0	·	5	94*
O=C(NCCSc1c[nH]c2ccccc12)C1CC1	-2	0	1	-10	98*
O=C(N/N=C1\CCCc2c1[nH]c1ccc(Cl)cc21)c1ccncc1	12	-1	-6	31	2
CC(=O)Nc1ccc(NCC(=O)c2ccccc2)cc1	1	-1	50*	11	65
O=C(NC(=S)Nc1ccccc1N1CCCC1)c1ccco1	·	0	-4	28	?
CN(C)C(CNc1ncccn1)c1ccccc1 (stereo not drawn)	3	-2	2	13	28
Cc1n[nH]c(=O)nc1Nc1ccc(O)cc1	11	0	·	10	89*
Cc1ccccc1CC(=O)NC1CCCc2ccccc21 (stereo not drawn)	5	2	-3	0	4
CC(=O)Oc1cc2oc(=O)cc(C)c2cc1OC(C)=O	23	-1	-3	4	89*
Cc1ccc2nc(NCCO)nc(-c3ccccc3)c2c1	8	-2	·	2	98*
SMILES	Dyrk1A ADPGlo	CAL PDZ FP-1	CAL PDZ FP-2	Rtt109 HAT inh	ALR inh
CN(CCOc1ccccc1)C(=O)c1ccc2c(c1)OCO2	-5	0	62*	-2	1
CC1CC(C)(C)NC(=S)N1CCC(=O)NCc1ccc(F)cc1 (stereo not drawn)	·	1	-2	4	1
COc1ccc(S(=O)(=O)N2CCCCCC2)cc1C(=O)N(C)Cc1ccc(F)cc1	13	-3	0	4	-3
O=c1[nH]cnc2c1cnn2Cc1ccccc1Cl	-2	-1	-1	-7	-15
O=C(CN1CC[n+]2c(-c3ccccc3)csc21)c1ccc(Br)cc1	·	·	·	·	98*
CC(C)c1c(O)nc(SCC(=O)N2CCOCC2)[nH]c1=O	-1	-2	-4	-90	96*
CCOC(=O)Cc1csc(NC(=O)Cc2ccc([N+](=O)[O-])cc2)n1	-4	-3	3	5	98*
COc1cccc(C2C(C(=O)c3cc4ccccc4o3)=C(O)C(=O)N2CCN(C)C)c1OC (stereo not drawn)	-8	·	33*	-7	-4
COc1cc(C(=S)N2CCOCC2)ccc1OC(=O)c1cc(OC)c(OC)c(OC)c1	-1	1	4	2	0
Cn1c(CNC(=O)c2ccco2)nnc1SCC(=O)c1ccc(F)cc1	-5	-1	6	-10	86*
Cc1ccc2nc(C)cc(C(=O)Nc3nccs3)c2c1	1	-3	·	6	-1
C/C(=N\Nc1ccc(S(=O)(=O)N2CCCCC2)cn1)c1ccc(O)cc1	·	1	-4	2	91*
CCNC(=O)/C(C#N)=C/c1c(N2CCN(c3cccc(Cl)c3)CC2)nc2c(C)cccn2c1=O	-6	-7	-1	-8	-7
CCN(CC)C(=O)Cn1cc(C(=O)C(=O)N2CCCc3ccccc32)c2ccccc21	-6	0	2	2	-11
COc1cccc(/C=N/Nc2snc(SC)c2C#N)c1O	-2	-1	-3	2	86*
Cc1cccc(C)c1NC(=O)c1ccc([N+](=O)[O-])s1	3	-2	-7	1	·
COc1cccc(NC(=O)CSC(N)=O)c1	-2	-2	-2	6	·
Cc1ccc(NC(=O)CSCC(=O)NC2=NCCS2)cc1	-5	0	2	-5	98*
Cc1ccc(S(=O)(=O)Cc2ccc(C(=O)N3CCN(Cc4ccccc4)CC3)o2)cc1	-14	1	·	4	94*
COc1ccc(S(=O)(=O)N(C)C)cc1NC(=O)c1ccc2c(c1)NC(=O)C(C)S2 (stereo not drawn)	-1	-2	·	0	1
CCn1c(SCC(=O)Nc2ccc(N(C)C)cc2)nnc1-c1ccco1	-7	-2	-1	13	·
COC(=O)Nc1ccc(S(=O)(=O)Nc2ccc(O)cc2)cc1	-1	-3	-1	-5	89*
O=C(CSc1nc(O)c(C(c2ccccc2)c2ccccc2)c(=O)[nH]1)N1CCOCC1	·	5	2	3	91*
Cc1nc(Nc2ccccc2)sc1-c1ccccc1	12	0	0	6	·
CCC(=O)Oc1cccc(C(=O)Nc2cccc(NC(=O)c3ccco3)c2)c1	9	-3	44*	0	1
Cc1ccc(CNC(=O)Nc2cccs2)cc1	5	·	-2	-1	40
Cc1nnc2sc(SCC(=O)Nc3ccc(Cl)cc3)nn2c1=O	-4	15	37*	-1	93*
Cc1ccc(-n2cccc2/C=C2/C(=N)N3C(=NC2=O)SN=C3S(C)(=O)=O)cc1	3	-4	-5	23	98*
